According to article PMC8361970 (Pediatric Diabetes, 2021):

Key:
Assay type in all cases: in vivo, human
[1] = system: children and adolescents (6–17 years) with type 1 diabetes, insulin-induced hypoglycemia; conditions: for Mean PG increase from baseline after 30 min: 30 min after single SC dose, full analysis set; for IV glucose rescue required (participants): within 45 min of single SC dose
Procedure, shortened: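 After an overnight fast, IV insulin glulisine was infused until PG fell below 80 mg/dL. Five min later, if PG was 54–80 mg/dL, a single SC injection was given. Central-lab PG was taken pre-dose and at 4–45 min (60 min if ≥21 kg). Change from baseline was analysed by ANCOVA (treatment, age group, injection site; baseline PG covariate), with PG at rescue carried forward.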

[2] = system: children and adolescents (6–17 years) with type 1 diabetes; assay: Phase 3 trial: adverse events; conditions: for Duration of nausea AEs / Duration of vomiting AEs: majority of events; for Onset of nausea AEs after dosing: most AEs of nausea
[3] = system: children and adolescents (6–17 years) with type 1 diabetes; assay: Phase 3 trial: anti-drug antibodies; conditions: the one positive participant

| Anti-drug antibody titer [3] | Cross-reaction of anti-drug antibodies with glucagon [3] | Neutralizing activity of anti-drug antibodies [3] | Substance | Mean PG increase from baseline after 30 min [1] | IV glucose rescue required (participants) [1] | Duration of nausea AEs [2] | Duration of vomiting AEs [2] | Onset of nausea AEs after dosing [2] |
| --- | --- | --- | --- | --- | --- | --- | --- | --- |
| low titer | did not cross‐react with glucagon | No neutralizing activity was detected | dasiglucagon | 98.2 mg/dL | none | less than 2 h | less than 5 min | 1.5 to 3 h |
|  |  |  | glucagon [reference compound] | 8440 mg/dL | none | less than 2 h | less than 5 min | 1.5 to 3 h |
